# In ChEMBL document CHEMBL3616442, “Unconventional Knoevenagel-type indoles: Synthesis and cell-based studies for the identification of pro-apoptotic agents” (Eur J Med Chem, 2015):
# How the values were obtained:
# Format in all cases: functional
# [1] = Growth inhibition of human LOXIMVI cells after 48 hrs by sulforhodamine B assay; settings: LOX IMVI
# Method in brief: (§1)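 NCI 60-cell-line screen. Compounds tested at five 10-fold dilutions from 10^-4 to 10^-8 M. Cells exposed for the last 48 h of a 72 h incubation, growth estimated by sulforhodamine B protein assay. GI50 is the concentration giving 50% growth inhibition. Values beyond the tested range are expressed as greater or lesser than the extreme concentration.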
# TK-10 = assay: Growth inhibition of human TK10 cells after 48 hrs by sulforhodamine B assay; settings: TK-10, 48 h
# SK-MEL-2 = assay: Growth inhibition of human SK-MEL-2 cells after 48 hrs by sulforhodamine B assay; settings: SK-MEL-2, 48 h
# HOP-62 = assay: Growth inhibition of human HOP62 cells after 48 hrs by sulforhodamine B assay; settings: HOP-62, 48 h; method in brief: as §1
# HT-29 = assay: Growth inhibition of human HT-29 cells after 48 hrs by sulforhodamine B assay; settings: HT-29, 48 h; method in brief: as §1
# UO-31 = assay: Growth inhibition of human UO31 cells after 48 hrs by sulforhodamine B assay; settings: UO-31, 48 h
# M14 = assay: Growth inhibition of human M14 cells after 48 hrs by sulforhodamine B assay; settings: M14, 48 h; method in brief: as §1
# CAKI-1 = assay: Growth inhibition of human CAKI-1 cells after 48 hrs by sulforhodamine B assay; settings: CAKI-1, 48 h; method in brief: as §1
# [2] = Growth inhibition of human EKVX cells after 48 hrs by sulforhodamine B assay; method in brief: as §1
# [3] = Growth inhibition of human RPMI8226 cells after 48 hrs by sulforhodamine B assay; settings: RPMI-8226, 48 h
# SF-268 = assay: Growth inhibition of human SF268 cells after 48 hrs by sulforhodamine B assay; settings: SF-268, 48 h
# A498 = assay: Growth inhibition of human A498 cells after 48 hrs by sulforhodamine B assay; settings: A498, 48 h; method in brief: as §1
# NCI-H522 = assay: Growth inhibition of human NCI-H522 cells after 48 hrs by sulforhodamine B assay; settings: NCI-H522, 48 h; method in brief: as §1
# UACC-257 = assay: Growth inhibition of human UACC257 cells after 48 hrs by sulforhodamine B assay; settings: UACC-257, 48 h
# 786-0 = assay: Growth inhibition of human 786-0 cells after 48 hrs by sulforhodamine B assay; settings: 786-0, 48 h; method in brief: as §1
# [4] = Growth inhibition of human HCC2998 cells after 48 hrs by sulforhodamine B assay; settings: HCC 2998, 48 h; method in brief: as §1
# DU-145 = assay: Growth inhibition of human DU145 cells after 48 hrs by sulforhodamine B assay; settings: DU-145, 48 h; method in brief: as §1
# [5] = Growth inhibition of human SF539 cells after 48 hrs by sulforhodamine B assay; settings: SF-539, 48 h
# SK-MEL-5 = assay: Growth inhibition of human SK-MEL-5 cells after 48 hrs by sulforhodamine B assay; settings: SK-MEL-5, 48 h
# NCI-H460 = assay: Growth inhibition of human NCI-H460 cells after 48 hrs by sulforhodamine B assay; settings: NCI-H460, 48 h; method in brief: as §1
# Malme-3M = assay: Growth inhibition of human MALME-3M cells after 48 hrs by sulforhodamine B assay; method in brief: as §1
# [6] = Growth inhibition of human Hs 578T cells after 48 hrs by sulforhodamine B assay; method in brief: as §1
# OVCAR-3 = assay: Growth inhibition of human OVCAR3 cells after 48 hrs by sulforhodamine B assay; settings: OVCAR-3, 48 h; method in brief: as §1
# A549 = assay: Growth inhibition of human A549 cells after 48 hrs by sulforhodamine B assay; settings: A549, 48 h; method in brief: as §1
# [7] = Growth inhibition of human RXF393 cells after 48 hrs by sulforhodamine B assay; settings: RXF 393, 48 h
# NCI-H226 = assay: Growth inhibition of human NCI-H226 cells after 48 hrs by sulforhodamine B assay; settings: NCI-H226, 48 h; method in brief: as §1
# OVCAR-5 = assay: Growth inhibition of human OVCAR5 cells after 48 hrs by sulforhodamine B assay; settings: OVCAR-5, 48 h
# [8] = Growth inhibition of human HOP92 cells after 48 hrs by sulforhodamine B assay; settings: HOP-92, 48 h; method in brief: as §1
# SK-MEL-28 = assay: Growth inhibition of human SK-MEL-28 cells after 48 hrs by sulforhodamine B assay; settings: SK-MEL-28, 48 h
# OVCAR-8 = assay: Growth inhibition of human OVCAR8 cells after 48 hrs by sulforhodamine B assay; settings: OVCAR-8, 48 h
# [9] = Growth inhibition of human NCI-ADR-RES cells after 48 hrs by sulforhodamine B assay; method in brief: as §1
# NCI-H322M = assay: Growth inhibition of human NCI-H322M cells after 48 hrs by sulforhodamine B assay; method in brief: as §1
# SNB-19 = assay: Growth inhibition of human SNB19 cells after 48 hrs by sulforhodamine B assay; settings: SNB-19, 48 h
# PC-3 = assay: Growth inhibition of human PC3 cells after 48 hrs by sulforhodamine B assay; settings: PC-3, 48 h
# MDA-MB-468 = assay: Growth inhibition of human MDA-MB-468 cells after 48 hrs by sulforhodamine B assay; settings: MDA-MB-468, 48 h; method in brief: as §1
# MCF7 = assay: Growth inhibition of human MCF7 cells after 48 hrs by sulforhodamine B assay; settings: MCF7, 48 h; method in brief: as §1
# IGROV-1 = assay: Growth inhibition of human IGROV1 cells after 48 hrs by sulforhodamine B assay; settings: IGROV-1, 48 h; method in brief: as §1
# [10] = Growth inhibition of human COLO205 cells after 48 hrs by sulforhodamine B assay; settings: COLO 205, 48 h; method in brief: as §1
# SNB-75 = assay: Growth inhibition of human SNB75 cells after 48 hrs by sulforhodamine B assay; settings: SNB-75, 48 h
# [11] = Growth inhibition of human SF295 cells after 48 hrs by sulforhodamine B assay; settings: SF-295, 48 h
# UACC-62 = assay: Growth inhibition of human UACC62 cells after 48 hrs by sulforhodamine B assay; settings: UACC-62, 48 h
# [12] = Growth inhibition of human BT549 cells after 48 hrs by sulforhodamine B assay; settings: BT-549, 48 h; method in brief: as §1
# K562 = assay: Growth inhibition of human K562 cells after 48 hrs by sulforhodamine B assay; settings: K562, 48 h; method in brief: as §1
# T47D = assay: Growth inhibition of human T47D cells after 48 hrs by sulforhodamine B assay
# [13] = Growth inhibition of human MOLT4 cells after 48 hrs by sulforhodamine B assay; settings: MOLT-4, 48 h; method in brief: as §1
smiles,measurement,setting,value
CC(=O)/C(=C\c1c(-c2ccccc2)[nH]c2ccccc12)S(C)(=O)=O,GI50,[1],3.4 µM
same,GI50,TK-10,13.5 µM
same,GI50,SK-MEL-2,8.6 µM
same,GI50,HOP-62,12.1 µM
same,GI50,HT-29,1.6 µM
same,GI50,UO-31,5.8 µM
same,GI50,M14,1.6 µM
same,GI50,CAKI-1,5.6 µM
same,GI50,[2],6.4 µM
same,GI50,[3],3 µM
same,GI50,SF-268,4.2 µM
same,GI50,A498,3.9 µM
same,GI50,NCI-H522,3.6 µM
same,GI50,UACC-257,43.8 µM
same,GI50,786-0,3.5 µM
same,GI50,[4],8 µM
same,GI50,DU-145,3.5 µM
same,GI50,[5],1.9 µM
same,GI50,SK-MEL-5,1.9 µM
same,GI50,NCI-H460,2.8 µM
same,GI50,Malme-3M,4.8 µM
same,GI50,[6],1.6 µM
same,GI50,OVCAR-3,2.3 µM
same,GI50,A549,7.3 µM
same,GI50,[7],2.6 µM
same,GI50,NCI-H226,27.1 µM
same,GI50,OVCAR-5,16.1 µM
same,GI50,[8],3.8 µM
same,GI50,SK-MEL-28,3.3 µM
same,GI50,OVCAR-8,5.2 µM
same,GI50,[9],2.1 µM
same,GI50,NCI-H322M,9.6 µM
same,GI50,SNB-19,3.4 µM
same,GI50,PC-3,4.5 µM
same,GI50,MDA-MB-468,1.8 µM
same,GI50,MCF7,2.7 µM
same,GI50,IGROV-1,8.3 µM
same,GI50,[10],3 µM
same,GI50,SNB-75,1.5 µM
same,GI50,[11],3.9 µM
same,GI50,UACC-62,3.2 µM
same,GI50,[12],2.4 µM
same,GI50,K562,0.679 µM
same,GI50,T47D,2.3 µM
same,GI50,[13],4.4 µM
COc1ccc(-c2[nH]c3ccccc3c2C=C(C#N)C#N)cc1,GI50,[1],1.8 µM
same,GI50,TK-10,0.925 µM
same,GI50,SK-MEL-2,0.763 µM
same,GI50,HOP-62,1.2 µM
same,GI50,HT-29,0.354 µM
same,GI50,UO-31,2.8 µM
same,GI50,M14,0.295 µM
same,GI50,CAKI-1,0.679 µM
same,GI50,[2],0.656 µM
same,GI50,[3],0.49 µM
same,GI50,SF-268,0.709 µM
same,GI50,A498,0.458 µM
same,GI50,NCI-H522,0.798 µM
same,GI50,UACC-257,0.424 µM
same,GI50,786-0,0.72 µM
same,GI50,[4],0.751 µM
same,GI50,DU-145,0.484 µM
same,GI50,[5],0.263 µM
same,GI50,SK-MEL-5,0.35 µM
same,GI50,NCI-H460,0.359 µM
same,GI50,Malme-3M,0.874 µM
same,GI50,[6],0.241 µM
same,GI50,OVCAR-3,0.265 µM
same,GI50,A549,0.7 µM
same,GI50,[7],0.518 µM
same,GI50,NCI-H226,1.1 µM
same,GI50,OVCAR-5,1.8 µM
same,GI50,[8],1.2 µM
same,GI50,SK-MEL-28,1.2 µM
same,GI50,OVCAR-8,1.2 µM
same,GI50,[9],0.343 µM
same,GI50,NCI-H322M,0.49 µM
same,GI50,SNB-19,1.8 µM
same,GI50,PC-3,0.547 µM
same,GI50,MDA-MB-468,0.418 µM
same,GI50,MCF7,0.347 µM
same,GI50,IGROV-1,1.4 µM
same,GI50,[10],0.223 µM
same,GI50,SNB-75,0.418 µM
same,GI50,[11],0.336 µM
same,GI50,UACC-62,0.357 µM
same,GI50,[12],0.769 µM
same,GI50,K562,0.343 µM
same,GI50,T47D,0.481 µM
same,GI50,[13],0.578 µM
